We go through 24 compounds from ChEMBL document CHEMBL3045650, “Design, synthesis, and 3D-QSAR analysis of novel 1,3,4-oxadiazol-2(3H)-ones as protoporphyrinogen oxidase inhibitors” (J Agric Food Chem, 2010).

The subject of one assay is Digitaria sanguinalis. Put plainly: Post-emergence herbicidal activity against Digitaria sanguinalis (hairy crabgrass) assessed as growth inhibition at emulsified concentrate of 150 g/ai ha after 15 days by greenhouse test. The format is functional. The method in brief: (§1)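 About 20 seeds sown 1–3 cm deep, grown at 15–30 °C and 50% RH. Monocot seedlings sprayed postemergence at the one-leaf stage with a 100 g/L emulsifiable concentrate (DMF/Tween-80) diluted in water, 150 g ai/ha. Untreated and solvent controls included. Visual rating at 15 days, three replicates.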

The test system of a further assay is Eclipta prostrata. The assay is described as follows: Post-emergence herbicidal activity against Eclipta prostrata assessed as growth inhibition at emulsified concentrate of 150 g/ai ha after 15 days by greenhouse test. The format is functional. The method in brief:
(§2)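 About 20 seeds sown 1–3 cm deep, grown at 15–30 °C and 50% RH. Dicot seedlings sprayed postemergence at the two-leaf stage with a 100 g/L emulsifiable concentrate (DMF/Tween-80) diluted in water, 150 g ai/ha. Untreated and solvent controls included. Visual rating at 15 days, three replicates.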

For assay [1], the target named is T1, Protoporphyrinogen oxidase (Homo sapiens, UniProt P50336).
T1 sequence (P50336 whole entry): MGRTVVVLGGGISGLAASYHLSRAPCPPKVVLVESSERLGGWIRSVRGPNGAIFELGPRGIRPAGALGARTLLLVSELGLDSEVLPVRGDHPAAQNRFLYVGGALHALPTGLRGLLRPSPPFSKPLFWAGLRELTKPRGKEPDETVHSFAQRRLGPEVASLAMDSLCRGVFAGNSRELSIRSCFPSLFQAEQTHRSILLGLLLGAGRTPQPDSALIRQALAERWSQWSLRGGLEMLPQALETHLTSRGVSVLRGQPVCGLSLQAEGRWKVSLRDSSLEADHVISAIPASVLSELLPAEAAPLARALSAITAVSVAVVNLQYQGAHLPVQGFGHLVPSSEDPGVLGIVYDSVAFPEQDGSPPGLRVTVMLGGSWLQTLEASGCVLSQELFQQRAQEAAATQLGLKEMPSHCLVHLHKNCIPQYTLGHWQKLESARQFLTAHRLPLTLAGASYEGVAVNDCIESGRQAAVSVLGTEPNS
Put plainly: Inhibition of Homo sapiens (human) recombinant protoporphyrinogen oxidase expressed in Escherichia coli JM109 assessed as oxidation of protoporphyrinogen IX substrate by fluorescence assay.

A further assay relates to Amaranthus retroflexus. Put plainly: Post-emergence herbicidal activity against Amaranthus retroflexus assessed as growth inhibition at emulsified concentrate of 150 g/ai ha after 15 days by greenhouse test. The format is functional. The method in brief:
as §2

In a further assay the test system is Poa annua. Put plainly: Post-emergence herbicidal activity against Poa annua assessed as growth inhibition at emulsified concentrate of 150 g/ai ha after 15 days by greenhouse test. The format is functional. The method, boiled down:
as §1

The test system of another assay is Brassica juncea. The assay is described as follows: Post-emergence herbicidal activity against Brassica juncea assessed as growth inhibition at emulsified concentrate of 150 g/ai ha after 15 days by greenhouse test. The format is functional. The method, boiled down:
as §2

A further assay deals with Echinochloa crus-galli. Put plainly: Post-emergence herbicidal activity against Echinochloa crus-galli (barnyard grass) assessed as growth inhibition at emulsified concentrate of 150 g/ai ha after 15 days by greenhouse test. The format is functional. The method, boiled down: as §1

For orientation: Ki means a dissociation constant, usually derived from enzyme kinetics or from competition with a known ligand.

In the case of `CCOC(=O)Sc1nc2cc(-n3nc(C(C)(C)C)oc3=O)c(F)cc2s1`, the “inhibition (INH)” value in the assay on Digitaria sanguinalis, with Eclipta prostrata, in the assay on Amaranthus retroflexus, in the assay with Poa annua, with Brassica juncea and in the assay on Echinochloa crus-galli was 0% throughout. Besides, in assay [1], the Ki was found to be 1300 nM.

Regarding `COC(=O)CSc1nc2cc(-n3nc(C(C)(C)C)oc3=O)c(F)cc2s1`, the “inhibition (INH)” value turned out to be 0% in the assay on Digitaria sanguinalis; 0% in the assay with Eclipta prostrata; 60% with Amaranthus retroflexus; 0% in the assay on Poa annua; 0% in the assay on Brassica juncea; 0% in the assay on Echinochloa crus-galli. Moreover, the Ki in assay [1] was determined as 3990 nM.

As for `CCOC(=O)C(C)(C)Sc1nc2cc(-n3nc(C(C)(C)C)oc3=O)c(F)cc2s1`, the “inhibition (INH)” value in the assay with Digitaria sanguinalis is listed as 0%; in the assay on Eclipta prostrata, 70%; in the assay on Amaranthus retroflexus, 60%; in the assay on Poa annua, 0%; with Brassica juncea, 50%; in the assay on Echinochloa crus-galli, 0%. In addition, in assay [1], the Ki was found to be 1540 nM.

On to `CCOC(=O)CCSc1nc2cc(-n3nc(C(C)(C)C)oc3=O)c(F)cc2s1`, for which the “inhibition (INH)” value with Digitaria sanguinalis stood at 0%; with Eclipta prostrata, 50%; in the assay on Amaranthus retroflexus it was 50%; in the assay on Poa annua it was 0%; in the assay on Brassica juncea, 60%; in the assay on Echinochloa crus-galli, 0%. In addition, the Ki in assay [1] was 320 nM.

`CCOC(=O)Sc1nc2cc(-n3nc(C(C)(C)C)oc3=O)c(Cl)cc2s1`: the “inhibition (INH)” value amounted to 0% in the assay with Digitaria sanguinalis; 40% in the assay on Eclipta prostrata; 70% with Amaranthus retroflexus; 0% in the assay with Poa annua; 70% in the assay on Brassica juncea; 0% with Echinochloa crus-galli. For the same compound, the Ki in assay [1] was found to be 330 nM.

Turning to `CCOC(=O)CSc1nc2cc(-n3nc(C(C)(C)C)oc3=O)c(Cl)cc2s1`, the “inhibition (INH)” value in the assay on Digitaria sanguinalis was 0%; in the assay with Eclipta prostrata, 60%; with Amaranthus retroflexus, 70%; in the assay on Poa annua, 0%; in the assay with Brassica juncea, 50%; with Echinochloa crus-galli, 0%. In assay [1], the Ki came to 1010 nM.

For the compound `CCOC(=O)C(C)(C)Sc1nc2cc(-n3nc(C(C)(C)C)oc3=O)c(Cl)cc2s1`, the “inhibition (INH)” value with Digitaria sanguinalis is given as 0%; in the assay on Eclipta prostrata it was 50%; with Amaranthus retroflexus it was 50%; in the assay with Poa annua, 0%; in the assay on Brassica juncea, 60%; in the assay on Echinochloa crus-galli, 0%. In addition, in assay [1], the Ki was 1350 nM.

On to `CCOC(=O)CCCSc1nc2cc(-n3nc(C(C)(C)C)oc3=O)c(Cl)cc2s1`, for which the “inhibition (INH)” value came to 0% with Digitaria sanguinalis; 0% in the assay with Eclipta prostrata; 50% in the assay with Amaranthus retroflexus; 0% with Poa annua; 0% in the assay on Brassica juncea; 0% in the assay with Echinochloa crus-galli. Further, in assay [1], the inhibition constant (Ki) came to 2020 nM.

Regarding `C#CCSc1nc2cc(-n3nc(C(C)(C)C)oc3=O)c(Cl)cc2s1`, in assay [1], the Ki came out at 8610 nM.

For the compound `CCOC(=O)CCCSc1nc2cc(-n3nc(C(C)(C)C)oc3=O)c(Br)cc2s1`, in assay [1], the Ki came out at 5830 nM.

As to `C#CCSc1nc2cc(-n3nc(C(C)(C)C)oc3=O)c(Br)cc2s1`, the “inhibition (INH)” value was 0% with Digitaria sanguinalis; 40% in the assay on Eclipta prostrata; 40% with Amaranthus retroflexus; 0% in the assay with Poa annua; 40% with Brassica juncea; 0% in the assay with Echinochloa crus-galli. Moreover, in assay [1], the Ki stood at 11100 nM.

On to `CC(C)(C)c1nn(-c2cc3nc(SCC=C(Cl)Cl)sc3cc2Br)c(=O)o1`, for which the Ki in assay [1] is 18600 nM.

On to `COC(=O)/C=C/CSc1nc2cc(-n3nc(C(C)(C)C)oc3=O)c(F)cc2s1`, for which the “inhibition (INH)” value with Digitaria sanguinalis was 0%; with Eclipta prostrata, 50%; in the assay on Amaranthus retroflexus it was 40%; in the assay with Poa annua, 0%; with Brassica juncea, 40%; in the assay on Echinochloa crus-galli it was 0%. Besides, in assay [1], the Ki amounted to 7480 nM.

Consider `CC(C)(C)c1nn(-c2cc3nc(SCC=C(Cl)Cl)sc3cc2F)c(=O)o1`, for which the “inhibition (INH)” value in the assay with Digitaria sanguinalis is on record as 40%; in the assay with Eclipta prostrata, 60%; in the assay with Amaranthus retroflexus it was 60%; in the assay on Poa annua, 50%; with Brassica juncea, 70%; in the assay on Echinochloa crus-galli, 50%. Moreover, the Ki in assay [1] is 10900 nM.

Turning to `CCCOC(=O)CSc1nc2cc(-n3nc(C(C)(C)C)oc3=O)c(Cl)cc2s1`, the “inhibition (INH)” value in the assay with Digitaria sanguinalis came out at 0%; in the assay on Eclipta prostrata it was 0%; in the assay with Amaranthus retroflexus, 70%; in the assay with Poa annua, 0%; in the assay on Brassica juncea, 0%; in the assay on Echinochloa crus-galli it was 0%. Further, the Ki in assay [1] was determined as 980 nM.

Turning to `CC(C)OC(=O)CSc1nc2cc(-n3nc(C(C)(C)C)oc3=O)c(Cl)cc2s1`, the “inhibition (INH)” value in the assay on Digitaria sanguinalis turned out to be 0%; in the assay on Eclipta prostrata it was 0%; with Amaranthus retroflexus, 50%; with Poa annua it was 0%; in the assay with Brassica juncea it was 0%; in the assay on Echinochloa crus-galli, 0%. Also, the Ki in assay [1] was 2170 nM.

As to `C=CCSc1nc2cc(-n3nc(C(C)(C)C)oc3=O)c(Cl)cc2s1`, the “inhibition (INH)” value in the assay with Digitaria sanguinalis was determined as 0%; in the assay on Eclipta prostrata, 60%; in the assay with Amaranthus retroflexus, 70%; with Poa annua, 0%; in the assay on Brassica juncea, 70%; in the assay on Echinochloa crus-galli it was 0%. Further, the Ki in assay [1] was 3110 nM.

On to `COC(=O)CSc1nc2cc(-n3nc(C(C)(C)C)oc3=O)c(Cl)cc2s1`, for which the “inhibition (INH)” value is on record as 0% in the assay with Digitaria sanguinalis; 50% in the assay with Eclipta prostrata; 70% with Amaranthus retroflexus; 0% in the assay with Poa annua; 0% in the assay with Brassica juncea; 0% with Echinochloa crus-galli. The Ki in assay [1] was 1070 nM.

Regarding `CC(C)(C)OC(=O)CSc1nc2cc(-n3nc(C(C)(C)C)oc3=O)c(Cl)cc2s1`, the “inhibition (INH)” value in the assay with Digitaria sanguinalis was found to be 0%; with Eclipta prostrata, 30%; with Amaranthus retroflexus it was 40%; in the assay with Poa annua it was 0%; in the assay with Brassica juncea, 50%; with Echinochloa crus-galli it was 0%. Also, the Ki in assay [1] stood at 840 nM.

For `CC(C)(C)OC(=O)CSc1nc2cc(-n3nc(C(C)(C)C)oc3=O)c(F)cc2s1`, the “inhibition (INH)” value with Digitaria sanguinalis, with Eclipta prostrata, in the assay with Amaranthus retroflexus, with Poa annua, in the assay on Brassica juncea and in the assay with Echinochloa crus-galli was 0% each time. Also, the Ki in assay [1] was determined as 1590 nM.

Take `CC(C)(C)c1nn(-c2cc3nc(SCC=C(Cl)Cl)sc3cc2Cl)c(=O)o1`: the “inhibition (INH)” value in the assay on Digitaria sanguinalis stood at 0%; in the assay on Eclipta prostrata, 40%; in the assay with Amaranthus retroflexus it was 70%; in the assay with Poa annua it was 0%; in the assay on Brassica juncea, 70%; in the assay on Echinochloa crus-galli it was 0%. Also, in assay [1], the Ki is 10200 nM.

In the case of `C=CCSc1nc2cc(-n3nc(C(C)(C)C)oc3=O)c(F)cc2s1`, the “inhibition (INH)” value turned out to be 0% in the assay on Digitaria sanguinalis; 40% with Eclipta prostrata; 60% with Amaranthus retroflexus; 0% in the assay with Poa annua; 60% in the assay with Brassica juncea; 0% in the assay with Echinochloa crus-galli. The Ki in assay [1] was 15900 nM.

On to `COC(=O)Sc1nc2cc(-n3nc(C(C)(C)C)oc3=O)c(F)cc2s1`, for which the “inhibition (INH)” value turned out to be 0% in the assay on Digitaria sanguinalis; 0% in the assay with Eclipta prostrata; 40% with Amaranthus retroflexus; 0% with Poa annua; 0% in the assay on Brassica juncea; 0% with Echinochloa crus-galli. Besides, the Ki in assay [1] worked out at 720 nM.

As for `Cc1nn(-c2cc(NS(C)(=O)=O)c(Cl)cc2Cl)c(=O)n1C(F)F` [SULFENTRAZONE], the “inhibition (INH)” value with Digitaria sanguinalis turned out to be 70%; with Eclipta prostrata it was 100%; in the assay with Amaranthus retroflexus, 100%; in the assay on Brassica juncea, 100%; with Echinochloa crus-galli it was 75%. In assay [1], the Ki amounted to 720 nM.
